Assay [1] relates to Mast cell. In words: Inhibition of compound-48/80 induced degranulation in Wistar rat peritoneal mast cells assessed as histamine release at 20 uM by spectrophotometry.
Assay [2] deals with Mast cell. Put plainly: Inhibition of A23187-induced degranulation in Wistar rat peritoneal mast cells assessed as histamine release by spectrophotometry.
Assay [3] deals with Mast cell. In words: Inhibition of concanavalin A-induced degranulation in Wistar rat peritoneal mast cells assessed as histamine release by spectrophotometry.
For assay [4], the system named is Mast cell. Put plainly: Inhibition of compound-48/80 induced degranulation in Wistar rat peritoneal mast cells assessed as histamine release by spectrophotometry.
Assay [5] concerns Mast cell. In words: Inhibition of compound-48/80 induced degranulation in Wistar rat peritoneal mast cells assessed as histamine release at 20 uM by spectrophotometry. In kind it is functional. Summed up: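 Peritoneal cells recovered by lavage with 15 ml HEPES buffer at 37 °C from a female Wistar rat (250-300 g). Cells washed by centrifugation, >90% viable, about 1.4% mast cells. Stopped with iced buffer; released histamine measured by o-phthalaldehyde spectrophotometry. Mean of at least five experiments, SE given.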

A further assay relates to Mus musculus. In words: Antiinflammatory activity in Laca mouse assessed as inhibition of arachidonic acid-induced ear oedema at 300 ug/ear. In kind it is functional. In a few lines:
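Male Laca mice (25-30 g), groups of five, sedated with sodium pentobarbitone 60 mg kg-1 i.p. Compound or indomethacin at 300 µg ear-1 and arachidonic acid at 1 mg ear-1, all in acetone. 5 mm punch biopsies taken from both ears and weighed; left-ear weight subtracted from right. Inhibition calculated against the AA-only group. Student's t-test; at least 5 animals.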

Assay [6] has as its system Mast cell. Put plainly: Inhibition of compound-48/80 induced degranulation in Wistar rat peritoneal mast cells assessed as histamine release by spectrophotometry. It counts as functional, cell-based. In a few lines:
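Female Wistar rat (250-300 g) peritoneal lavage cells in HEPES buffer, unpurified, preincubated with compound across a dose range. Stopped with iced buffer; histamine release measured spectrophotometrically as o-phthalaldehyde complex. IC50 derived from dose-response curve fitting.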

Calls of active or inactive are those of the source. No cut-off for these calls is given here.

`O=C(O)c1cc(=O)c2c(OCC(O)COc3cccc4oc(C(=O)O)cc(=O)c34)cccc2o1` [CROMOLYN SODIUM]: in the assay on Mast cell [1], the inhibition at 20 µM turned out to be 10%. Regarding `O=C1CCC(N(Cc2ccccc2)C2CCCC2)c2ccccc21` (centres undefined), the IC50 is 280 nM in the assay with Mast cell [2], 7200 nM in the assay with Mast cell [3] and 2400 nM in the assay on Mast cell [4]. Also, the inhibition at 20 µM in the assay with Mast cell [1] was 99%. For `COc1cc(CN(C2CCCC2)C2CCC(=O)c3ccccc32)cc(OC)c1OC` (centres undefined), the result in the assay on Mast cell [5] was inactive. In the case of `COc1ccc2c(c1)c(CC(=O)O)c(C)n2C(=O)c1ccc(Cl)cc1` [INDOMETHACIN], the “inhibition (INH)” value in the assay with Mus musculus is 74%. Still for that read-out and setting: the value for `O=C1CCC(N(C(=O)Cc2ccccc2)C2CCCC2)c2ccccc21` (centres undefined) was 53%.

Regarding `CC(=O)c1ccccc1CN(C)Cc1ccccc1`, the outcome with Mast cell [5] and with Mast cell [6] was inactive. For the compound `O=C1CCC(N(Cc2ccc3ccccc3c2)C2CCCC2)c2ccccc21` (centres undefined), the inhibition at 20 µM in the assay on Mast cell [1] is 77%. As to `CCC(=O)NC1CCC(=O)c2ccccc21` (centres undefined), the “inhibition (INH)” value in the assay with Mus musculus was 11%. With `O=C1CCC(N(Cc2ccc([N+](=O)[O-])cc2)C2CCCC2)c2ccccc21` (centres undefined), the inhibition at 20 µM with Mast cell [1] was found to be 65%. As to `C=CCN(C1CCCC1)C1CCC(=O)c2ccccc21` (centres undefined), the result in the assay with Mast cell [5] was inactive. For `CN(Cc1ccccc1)C1CCC(=O)c2ccccc21` (centres undefined), the outcome in the assay on Mast cell [5] and in the assay on Mast cell [6] was inactive.

Regarding `N#Cc1ccc(CN(C2CCCC2)C2CCC(=O)c3ccccc32)cc1` (centres undefined), the inhibition at 20 µM with Mast cell [1] was 67%. As to `CN(C1CCCC1)C1CCC(=O)c2ccccc21` (centres undefined), the inhibition at 20 µM in the assay with Mast cell [1] is 43%.

Regarding `CC(=O)N(C1CCCC1)C1CCC(=O)c2ccccc21` (centres undefined), the “inhibition (INH)” value with Mus musculus was 2%.

(Values after ChEMBL document CHEMBL1154480, “Synthesis and evaluation of 4-amino-3,4-dihydro-2H-naphthalen-1-one derivatives as mast cell stabilising and anti-inflammatory compounds” (Eur J Med Chem, 2008).)
